The list is not random: actives were taken first. Their share in the collection is about 4.4%.
T cruzi inh: T. cruzi replication inhibition | inhibition, % (concentration not given with the values) | actives 1.4% (n = 300,000) | T. cruzi beta-gal in NIH3T3, luminescence, 90 h | AID 1885;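 active = mean inhibition across valid replicates above about 55%, limit read from the data; inconclusive = mean below that limit but half or more replicates reach it; inactive = mean below it, under half of replicates reach it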;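 also: signal also drops with host cell toxicity which is not excluded here; higher percent means less beta-gal luminescence so fewer parasites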
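Incubation – ≥90 h infection period, 3 h prior cell attachment · System – NIH/3T3 fibroblasts plus reporter T. cruzi · Doses – compound pinned at 50 nL/well, DMSO · Read-out basis – percent inhibition of parasite-derived β-gal signal · Signal – luminescent β-galactosidase signal after 60 min lysis · Also added – 5000 T. cruzi trypomastigotes/well · Medium – Low-serum DMEM with 2% FBS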
HSF1 activator: increases HSF-1 driven luciferase reporter signal | activation, % at 9 µM | actives 1.7% (n = 300,000) | NIH3T3-HGL HSF-1 luciferase reporter, MG132, 8 h; 100% = twice DMSO control signal;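 active = mean replicate activation of at least 50% with a set share of replicates each reaching 50%; inconclusive = only one of those two conditions met; inactive = mean below 50% and too few replicates reaching it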
Calb FLC: affects C. albicans growth with fluconazole; C. albicans CaCi-2 + fluconazole, Alamar Blue growth, 48 h; growth inhibition, % (concentration not given with the values); actives 0.57% (n = 300,000);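 active = growth inhibition above about 58% in most replicates, limit read from the data, passing the limit was not always enough; inconclusive = exactly half the replicates above a set limit; inactive = most replicates below a set limit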;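 also: all wells also contain fluconazole at 8 µg/ml as a sub-toxic cotreatment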
HIF act: HIF pathway transcriptional activation; U2OS HRE-luciferase reporter, luminescence; normalized: DMSO 0%, desferrioxamine 100%; activation, % at 7.5 µM (by protocol); actives 0.32% (n = 300,000); AID 1910;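 active = mean activation of at least 10% of the iron chelator positive control signal, with at least half of replicates also reaching 10%; inconclusive = mean and replicate majority disagree about reaching 10%; inactive = mean and most replicates under 10%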
HSF1 inhib: HSF1 inhibition | activity change, negative = inhibition, % at 7.5 µM (by protocol) | AID 2098 | NIH3T3-HGL HSE-luciferase, MG132-induced, luminescence 8 h; stronger effect = lower value | actives 0.77% (n = 300,000);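 active = more than half of replicate wells show activity change below -50%, luminescence cut by over half; inconclusive = some wells, but at most half, below -50%; inactive = no replicate well below -50%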;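 also: luciferase reports HSF-1 transcriptional activity via heat shock element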
Numbers stand for hits; n = inactive; u = inconclusive; x = no result given.

SMILES	T cruzi inh	HSF1 activator	Calb FLC	HIF act	HSF1 inhib
COCCOC(=O)C1=C(C)NC(C)=C(C(=O)OCCOC)C1/C=C/c1ccccc1OC	n	77	n	n	n
O=c1c(Cl)c(Cl)cnn1-c1ccccc1	n	n	u	n	-96
COC(=O)c1ccc2nc(NC(=O)C3CCCCC3)sc2c1	n	n	n	n	n
Fc1ccccc1/C=N/Nc1nc(-c2ccccn2)nc2ccccc12	55	n	n	n	n
CCCCOc1ccc(/C=C/C(=O)NC2=Nc3ccccc3NC(C)=C2C(=O)OCC)cc1OC	n	n	n	n	n
Cc1ccc(OCc2ccc(Br)cc2)c([N+](=O)[O-])n1	n	77	n	n	n
O=C1N/C(=C/c2cccs2)C(=O)N1Cc1ccc(Br)cc1	n	n	n	328.4	n
CCN1C(=O)C(CC(=O)Nc2ccc(OC)cc2)N(Cc2ccc(OC)c(OC)c2)C1=S (stereo not drawn)	n	n	n	n	n
CC(C)(C)c1ccc(C(=O)N/C(=C\c2cccs2)C(=O)NCc2ccco2)cc1	n	n	n	n	n
C#CCOCCOCCOCCNc1nc(N2CCN(C(=O)CCCCCCCCCCNC(=O)Cn3cc(C[C@@H](C)O)nn3)CC2)nc(N2CCN(C(=O)CCCCCCCCCCNC(=O)[C@H](CCCN=C(N)N)n3cc(C[C@@H](C)CC)nn3)CC2)n1	66	n	n	n	n
Cc1cccc(CSCCNC(=O)COc2ccc(Cl)cc2)c1	n	n	n	n	-56
O=C(O)CN1C(=O)c2ccc(Oc3ccc4c(c3)C(=O)N(CC(=O)O)C4=O)cc2C1=O	n	n	n	n	n
COc1cccc(C(NC(C)=O)c2ccc3cccnc3c2O)c1 (stereo not drawn)	56.5	n	79.6	38.0	n
O=C(c1ccc(-c2nnc(-c3ccccc3)o2)cc1)N1CCCCCC1	n	n	n	40	n
O=C(CN1C(=O)COc2ccccc21)NC1CCCC1	n	n	n	n	n
COc1cccc(C(=O)Nc2ccc(-c3nc4ccccc4o3)c(O)c2)c1	n	n	n	n	n
Nc1nnc(/C=C/c2ccccc2Cl)s1	n	69.6	n	n	n
COc1ccccc1C(=O)NCCC(=O)Nc1ccc(OC(F)(F)F)cc1	n	n	n	n	n
COc1cccc(C(=O)N2CCn3c2nc2ccccc23)c1	n	n	n	n	n
O=C(Nc1ccnn1C1CCN(C(=O)c2cnsn2)CC1)c1cccc(F)c1	n	n	n	n	n
Cc1nc(NC(=O)C2CC2)sc1C(=O)Nc1ccccc1Cl	n	n	n	n	n
Cc1cccc(Cc2nnc(CCC(=O)N(C)CCc3ccccc3)o2)c1	n	64	n	n	n
CCOC(=O)c1c(NC(=O)COC(=O)c2ccccn2)sc(C(=O)N(C)C)c1C	n	n	n	n	n
CCOC(=O)C1=C(COC(=O)C(CC)Oc2ccccc2)NC(=O)NC1C (stereo not drawn)	n	n	n	n	n
CCOc1ccc(CN2CCC(C(=O)N3CCN(c4ccccc4F)CC3)CC2)cc1OC	69.2	n	n	n	n
SMILES	T cruzi inh	HSF1 activator	Calb FLC	HIF act	HSF1 inhib
Cc1ccc(O)c(C(=O)CC(=O)c2ccccc2Cl)c1	n	n	108	n	n
Cc1nn(C)cc1C(C(=O)NC1CCCCC1)N(Cc1ccccc1Cl)C(=O)c1cnccn1 (stereo not drawn)	n	n	78	n	n
CCN(CC)C(=O)C1CCCN(c2ccc([N+](=O)[O-])cc2/C=N/NC(=O)c2ccccc2)C1 (stereo not drawn)	n	n	n	n	n
COc1ccc(C2CC(c3cccs3)=NN2S(C)(=O)=O)cc1OC (stereo not drawn)	x	x	n	x	x
C/C(=N\Nc1nc(C(C)(C)C)cs1)c1ccccc1	72.7	n	n	n	n
O=C(CN1C2=NCCCN2c2ccccc21)c1cccc(Br)c1	n	n	n	n	n
COc1ccccc1N1CCN(C(CNS(=O)(=O)c2ccccc2)c2cccnc2)CC1 (stereo not drawn)	n	n	n	n	n
Cc1cccc(Nc2nc3ccccc3s2)c1C	n	125	n	n	n
S=C1Cc2ccccc2C(c2ccc(Cl)cc2)N1 (stereo not drawn)	n	n	n	n	n
COc1cccc(/C=N/NC(=O)COc2cccc3cccnc23)c1O	n	n	n	n	n
CCN(CC)S(=O)(=O)c1cccc(C(=O)/C=C2/N(C)c3ccccc3C2(C)C)c1	57	n	n	n	n
O=C(/C=C/c1ccc(Cl)cc1Cl)N(Cc1ccc(Cl)cc1)C1CCS(=O)(=O)C1 (stereo not drawn)	n	n	n	n	n
CCCOC(=O)NC1C(NC(=O)OCCC)N(C)C(=O)N1C (stereo not drawn)	n	n	n	153	n
C=CCC1(N(C(C)=O)c2ccccc2C)CCCCC1	n	n	n	n	n
CC(C)CN(C(=O)CN1C(=O)C2CCCCC2C1=O)c1c(N)n(Cc2ccccc2)c(=O)[nH]c1=O (stereo not drawn)	n	n	n	n	n
O=C(O)c1cccc(NS(=O)(=O)c2cccc(C(=O)Nc3ccccc3[N+](=O)[O-])c2)c1	n	n	n	n	n
CN1CCN(NC(=O)c2cc([N+](=O)[O-])cc([N+](=O)[O-])c2)CC1	70	n	n	n	n
Cc1ccc(Nc2nc(CSc3nnnn3C)cs2)cc1	n	n	n	n	n
O=C1CN2C(=Nc3ccc(Cl)cc3C2c2ccccc2)CN1 (stereo not drawn)	n	n	88	n	n
COc1cc(/C=C(\C#N)C(=O)Nc2cccc(C(=O)O)c2)ccc1OCc1ccc(Cl)cc1	n	113	n	n	n
O=C(Nc1ccccc1)c1ccc(-c2ccc([N+](=O)[O-])cc2)o1	n	n	n	n	n
S=C(NCc1cccs1)Nc1cccc2ccccc12	n	56	n	n	n
Cc1cnc(NC(=O)Cc2ccc(C)c(C)c2)s1	n	n	n	n	n
CCc1cc(=O)[nH]c(SCCc2ccccc2)n1	n	n	n	n	n
O=c1oc2c(O)cccc2cc1-c1nc2ccccc2[nH]1	n	n	n	n	n
SMILES	T cruzi inh	HSF1 activator	Calb FLC	HIF act	HSF1 inhib
Cc1ccc(-n2c(=O)[nH]c3ncccc3c2=O)cc1	n	n	n	n	n
COc1cc(/C=C2/NC(=O)N(Cc3ccccc3F)C2=O)cc(OC)c1O	n	n	u	n	n
C=CCNC(=S)N/N=C/c1ccc(-c2ccc(OC)cc2)o1	91	n	104	n	n
CCN(CC)CCN(C(=O)c1cc2ccccc2cc1OC)c1nc2ccc(F)cc2s1	n	n	n	n	n
Cc1ccc(Nc2nc(CSc3nnnn3-c3ccccc3)cs2)cc1	n	70	n	n	n
Cc1cccc(OCc2n[nH]c(=S)n2Cc2ccccc2)c1	n	n	n	n	n
CC(C)COc1ccc(CNC(=S)N/N=C/c2ccc([N+](=O)[O-])cc2)cc1	n	n	n	n	n
CC1=CC(C)[C@H](/C=N/n2c(=O)[nH]c3c([nH]c4ccc(Br)cc43)c2=O)C(C)C1 (stereo partly drawn)	63.7	n	n	n	n

Screening data deposited in PubChem by Broad Institute.
